Assay results pooled from the literature.
Protocols differ between the studies behind these lines.
CSNK1A1: Casein kinase I isoform alpha (CSNK1A1, Homo sapiens, UniProt P48729)
HDAC10: Polyamine deacetylase HDAC10 (HDAC10, Homo sapiens, UniProt Q969S8)
ADRB2: Beta-2 adrenergic receptor (ADRB2, Homo sapiens, UniProt P07550)
P2RY6: P2Y purinoceptor 6 (P2RY6, Homo sapiens, UniProt Q15077)
MMP2: 72 kDa type IV collagenase (MMP2, Homo sapiens, UniProt P08253)
CNR2: Cannabinoid receptor 2 (CNR2, Homo sapiens, UniProt P34972)
Trpc6: Short transient receptor potential channel 6 (Trpc6, Mus musculus, UniProt Q61143)
Akr1b1: Aldo-keto reductase family 1 member B1 (Akr1b1, Rattus norvegicus, UniProt P07943)
SETD7: Histone-lysine N-methyltransferase SETD7 (SETD7, Homo sapiens, UniProt Q8WTS6)
SLC22A2: Solute carrier family 22 member 2 (SLC22A2, Homo sapiens, UniProt O15244)
DDR1: Epithelial discoidin domain-containing receptor 1 (DDR1, Homo sapiens, UniProt Q08345)
CYP1B1: Cytochrome P450 1B1 (CYP1B1, Homo sapiens, UniProt Q16678)

SMILES | target | assay | system | conditions | IC50
CN1CCN(c2ccc(Nc3ncc4cc(C#N)c(=O)n(C5CCCC5)c4n3)cc2)CC1 | CSNK1A1 | enzyme activity, inhibitor |  |  | > 10 µM
O=C(NO)c1ccc(CN(c2cnccn2)c2cnccn2)cc1 | HDAC10 | enzyme activity, inhibitor, fluorescence |  |  | > 10 µM
COc1cc(N)c(Cl)cc1C(=O)CCC1CCN(CCNS(C)(=O)=O)CC1 | ADRB2 | ligand displacement, radioligand |  | cell membranes | 62.6 µM
CC[Si](C#Cc1ccc2c(c1)C=C([N+](=O)[O-])C(C(F)(F)F)O2)(CC)CC (stereo not drawn) | P2RY6 | calcium signal, antagonist |  |  | ~1 µM
Cc1noc(-c2cc3cc(-c4cc(C(=O)NCc5ccc(C(=O)O)cc5)nn4C)ccc3[nH]2)n1 | MMP2 | enzyme activity, inhibitor |  |  | > 20 µM
O=[N+]([O-])C1=Cc2ccccc2OC1C(F)(F)F (stereo not drawn) | P2RY6 | calcium signal, antagonist, fluorescence |  |  | 2.62 µM
Cc1c(C(=O)N[C@H]2CCC[C@H](O)C2)nc(-c2ccc(Cl)cc2Cl)n1-c1ccc(OS(=O)(=O)CCC(F)(F)F)cc1 (relative stereo) | CNR2 | GTPγS binding, antagonist |  | cell membranes | 0.425 µM
CCCC[C@H](NC(=O)[C@H](C)c1c(C)[nH]c2ccc(O)cc12)c1ncc(-c2cc3ccccc3nc2OC)[nH]1 | HDAC10 | enzyme activity, inhibitor |  |  | 0.43 µM
Cc1noc(-c2cc3cc(-c4nc(C(=O)NCc5ccncc5)[nH]c4C)ccc3[nH]2)n1 | MMP2 | enzyme activity, inhibitor |  |  | > 20 µM
COc1cccc2sc(N(CCN3CCCC3)C(=O)c3ccc(Cl)s3)nc12 | Trpc6 | calcium signal, fluorescence |  |  | 63.9 µM
COc1ccc(/C=C2\SC(=Nc3nc4ccc(OC)cc4s3)NC2=O)cc1 | Akr1b1 | enzyme activity, inhibitor, absorbance |  | pH 6.2 | 4.35 µM
CC(=O)N[C@H]1CC(=O)NCCCC[C@@H](C(=O)N[C@@H](CCCNC(=N)N)C(=O)c2nc3ccc(C(=O)N[C@H](C(N)=O)C(C)C)cc3s2)NC(=O)[C@H](CC(C)C)NC1=O | Serine protease hepsin (HPN, Homo sapiens, UniProt P05981) | enzyme activity, inhibitor, fluorescence |  | with preincubation | 0.0054 µM
O=C(OCc1ccccc1)c1ccc(O)cc1 | SETD7 | enzyme activity, inhibitor |  |  | > 333 µM
COc1ccc2nc(/N=C3/NC(=O)C(=Cc4ccc(O)c(OC)c4)S3)sc2c1 | Akr1b1 | enzyme activity, inhibitor, absorbance |  | pH 6.2 | 0.83 µM
COc1ccc2c3ccnc(C(F)(F)F)c3n(CCCCN)c2c1 | Serine/threonine-protein kinase haspin (HASPIN, Homo sapiens, UniProt Q8TF76) | enzyme activity, inhibitor, TR-FRET |  |  | 0.1 µM
O=C(Nc1ccc(Cl)cc1)Nc1cccc(-c2ccc[nH]2)c1 | CNR2 | calcium signal, antagonist |  |  | > 10 µM
Cc1noc(-c2cc3cc(-c4nc(C(N)=O)[nH]c4C)ccc3[nH]2)n1 | MMP2 | enzyme activity, inhibitor |  |  | > 20 µM
Cc1ccc(S(=O)(=O)N2C(=O)COC23C=CC(=O)C=C3)cc1 | MMP2 | enzyme activity, inhibitor, fluorescence |  |  | 6.8 µM
CCN(CC)CCNC(=O)c1cc(Cl)c(N)cc1OC | ADRB2 | ligand displacement, radioligand |  | cell membranes | 67.4 µM
Cc1c(C(=O)NN2CCCCC2)nc(-c2ccc(Cl)cc2Cl)n1-c1ccc(OS(=O)(=O)CCC(C)C)cc1 | CNR2 | GTPγS binding, antagonist |  | cell membranes | 0.271 µM
Cn1nc(C(=O)NCc2ccc(C(=O)O)cc2)cc1-c1ccc2[nH]c(-c3cncnc3)cc2c1 | MMP2 | enzyme activity, inhibitor |  |  | > 20 µM
CCN1CCCC1CNC(=O)c1cc(S(=O)(=O)CC)c(N)cc1OC (stereo not drawn) | ADRB2 | ligand displacement, radioligand |  | cell membranes | 105 µM
CN/C(=N/CCSCc1nc[nH]c1C)NC#N | SLC22A2 | transporter uptake, inhibitor | MDCK-II |  | 17 µM
Cc1ccc(NC(=O)c2ccc(C)c(C(F)(F)F)c2)cc1C#Cc1nn(C2CCC(O)CC2)c2ncnc(N)c12 (stereo not drawn) | DDR1 | enzyme activity, inhibitor, radiometric |  |  | 0.015 µM

SMILES | target | assay | system | conditions | IC50
CCC1(c2ccc(C)cc2)C(=O)N(C(=O)OC(C)C)N1C(=O)OC(C)C (stereo not drawn) | Monoacylglycerol lipase ABHD6 (Abhd6, Mus musculus, UniProt Q8R2Y0) | enzyme activity, inhibitor |  |  | 3 µM
CN(C(=O)n1cnc(-c2ccc[n+]([O-])c2)c1)C1CCCCC1 | SLC22A2 | transporter uptake, inhibitor | MDCK-II |  | > 33.3 µM
CCS(=O)(=O)N1CC(CC#N)(n2cc(-c3ncnc4[nH]ccc34)cn2)C1 | SLC22A2 | transporter uptake, inhibitor, radiometric |  | 2 min | 11.6 µM
CNC(=O)c1cc2c(Oc3ccc(NC(=O)C4(C(=O)Nc5ccc(F)cc5)CC4)cc3)ccnc2cc1OC | DDR1 | enzyme activity, inhibitor, radiometric |  |  | 0.013 µM
N=C(N)NCCCC(NC(=O)C(c1ccccc1)c1ccccc1)C(=O)NCc1ccc(O)cc1 (stereo not drawn) | ADRB2 | ligand displacement, radioligand |  | cell membranes | 63.1 µM
COc1ccc2nc(/N=C3/NC(=O)C(=Cc4ccc(O)cc4)S3)sc2c1 | Akr1b1 | enzyme activity, inhibitor, absorbance |  | pH 6.2 | 1.3 µM
CC(C)=CCc1c(O)cc(O)c2c1O[C@H](c1ccc(O)cc1)CC2=O | CYP1B1 | enzyme activity, inhibitor, fluorescence |  | 15 min, pH 7.4 | 0.41 µM
CCCC[C@H](NC(=O)C1CN(C)C1)c1ncc(-c2cc3ccccc3nc2OC)[nH]1 | HDAC10 | enzyme activity, inhibitor |  |  | 0.075 µM
CC(C)(C)n1nc(-c2ccc3nc(OC4CC4)ccc3c2)c(C(N)=O)c1N | CSNK1A1 | cell-free assay, inhibitor |  |  | > 10 µM
O=C(O)C(=O)CC(=O)c1cccc(N(Cc2ccccc2)Cc2ccccc2)c1 | Dual specificity protein phosphatase 3 (DUSP3, Homo sapiens, UniProt P51452) | enzyme activity, inhibitor, absorbance |  | pH 7 | 113 µM
COc1ccc2nc(/N=C3/NC(=O)C(=Cc4cc(OC)c(O)c(OC)c4)S3)sc2c1 | Akr1b1 | enzyme activity, inhibitor, absorbance |  | pH 6.2 | 10.5 µM
COc1cccc2sc(N(CCN(C)C)C(=O)c3ccc(Cl)s3)nc12 | Trpc6 | calcium signal, fluorescence |  |  | 139 µM
O=C(O)CSc1nnc(Br)n1-c1ccc(C2CC2)c2ccccc12 | SLC22A2 | transporter uptake, inhibitor | MDCK-II | 5 min | > 300 µM
O=S(=O)(Nc1ccc2cccc(O)c2n1)c1ccc(-c2ccccc2)cc1 | MMP2 | enzyme activity, inhibitor, fluorescence |  |  | 48 µM
Cc1noc(-c2cc3cc(-c4nc(C(=O)NCC5CCOCC5)[nH]c4C)ccc3[nH]2)n1 | MMP2 | enzyme activity, inhibitor |  |  | > 20 µM
COc1ccc2nc(N(CCN3CCCC3)C(=O)c3ccc(Cl)s3)sc2c1 | Trpc6 | calcium signal, fluorescence |  |  | 33 µM
Cc1c(C(=O)N[C@H]2CCCC[C@H]2N)nc(-c2ccc(Cl)cc2Cl)n1-c1ccc(OS(=O)(=O)CCC(F)(F)F)cc1 (racemic) | CNR2 | GTPγS binding, antagonist |  | cell membranes | 0.805 µM
COc1cc(O)c(CC=C(C)C)c(O)c1C(=O)/C=C/c1ccc(O)cc1 | CYP1B1 | enzyme activity, inhibitor, fluorescence |  | 15 min, pH 7.4 | 0.34 µM
Cn1nc(C(=O)NCc2ccc(C(=O)O)cc2)cc1-c1ccc2[nH]c(-c3cccnc3)cc2c1 | MMP2 | enzyme activity, inhibitor |  |  | > 20 µM
CN(C)CCC1(c2ccc(Cl)cc2)Cc2ccccc2C(=O)O1 (stereo not drawn) | ADRB2 | ligand displacement, radioligand |  | cell membranes | 86.8 µM
CC/C(=C(\c1ccccc1)c1ccc(OCCN(C)C)cc1)c1ccccc1 | SETD7 | enzyme activity, inhibitor |  |  | > 333 µM
Cc1c(C(=O)NN2CCCCC2)nc(-c2ccc(Cl)cc2Cl)n1-c1ccc(OS(=O)(=O)CCCC(F)(F)F)cc1 | CNR2 | GTPγS binding, antagonist |  | cell membranes | 0.32 µM
Cn1cc(-c2cc3cc(-c4cc(C(=O)NCc5ccc(C(=O)O)cc5)nn4C)ccc3[nH]2)cn1 | MMP2 | enzyme activity, inhibitor |  |  | > 20 µM
COc1c(OCC2CCCC2)cc2c(c1C=O)CC(O)OC2=O (stereo not drawn) | Receptor-type tyrosine-protein phosphatase S (PTPRS, Homo sapiens, UniProt Q13332) | enzyme activity, inhibitor, absorbance |  |  | 0.6 to 0.7 µM
